According to ChEMBL document CHEMBL4145462, “Nitrogen-containing ecdysteroid derivatives vs. multi-drug resistance in cancer: Preparation and antitumor activity of oximes, oxime ethers and a lactam” (Eur J Med Chem, 2018):

Key:
[1] = Cytotoxicity against mouse L5178 cells after 48 hrs by MTT assay; format: functional, cell-based; conditions: L5178, 48 h
Procedure, shortened: (§1)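 Parental mouse lymphoma L5178 and the MDR line made by pHa MDR1/A retrovirus transfection, selected with 60 µg/L colchicine. Grown in McCoy's 5A with horse serum at 37°C, 5% CO2. 5 x 10^4 cells/well, serial compound dilutions, 48 h. MTT added to 0.5 mg/mL final for 4 h, then 10% SDS in 0.01 M HCl overnight, OD read at 540 and 630 nm. IC50 taken as median cytotoxic activity (Dm) from control lanes of checkerboard plates, n=2.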

[2] = Cytotoxicity against mouse L5178 cells expressing human ABCB1 after 48 hrs by MTT assay; format: functional, cell-based; conditions: L5178, 48 h; procedure, shortened: as §1
ABCB1 (P-glycoprotein) [3] = target: T1, ABCB1 (P-glycoprotein) (Homo sapiens, UniProt P08183); assay: Inhibition of human ABCB1 expressed in mouse L5178 cells assessed as increase in rhodamine-123 accumulation at 2 uM after 10 mins by flow cytometric analysis relative to control; format: cell-based; conditions: mouse L5178 cells expressing human ABCB1, probe rhodamine-123
T1 sequence (P08183 whole entry): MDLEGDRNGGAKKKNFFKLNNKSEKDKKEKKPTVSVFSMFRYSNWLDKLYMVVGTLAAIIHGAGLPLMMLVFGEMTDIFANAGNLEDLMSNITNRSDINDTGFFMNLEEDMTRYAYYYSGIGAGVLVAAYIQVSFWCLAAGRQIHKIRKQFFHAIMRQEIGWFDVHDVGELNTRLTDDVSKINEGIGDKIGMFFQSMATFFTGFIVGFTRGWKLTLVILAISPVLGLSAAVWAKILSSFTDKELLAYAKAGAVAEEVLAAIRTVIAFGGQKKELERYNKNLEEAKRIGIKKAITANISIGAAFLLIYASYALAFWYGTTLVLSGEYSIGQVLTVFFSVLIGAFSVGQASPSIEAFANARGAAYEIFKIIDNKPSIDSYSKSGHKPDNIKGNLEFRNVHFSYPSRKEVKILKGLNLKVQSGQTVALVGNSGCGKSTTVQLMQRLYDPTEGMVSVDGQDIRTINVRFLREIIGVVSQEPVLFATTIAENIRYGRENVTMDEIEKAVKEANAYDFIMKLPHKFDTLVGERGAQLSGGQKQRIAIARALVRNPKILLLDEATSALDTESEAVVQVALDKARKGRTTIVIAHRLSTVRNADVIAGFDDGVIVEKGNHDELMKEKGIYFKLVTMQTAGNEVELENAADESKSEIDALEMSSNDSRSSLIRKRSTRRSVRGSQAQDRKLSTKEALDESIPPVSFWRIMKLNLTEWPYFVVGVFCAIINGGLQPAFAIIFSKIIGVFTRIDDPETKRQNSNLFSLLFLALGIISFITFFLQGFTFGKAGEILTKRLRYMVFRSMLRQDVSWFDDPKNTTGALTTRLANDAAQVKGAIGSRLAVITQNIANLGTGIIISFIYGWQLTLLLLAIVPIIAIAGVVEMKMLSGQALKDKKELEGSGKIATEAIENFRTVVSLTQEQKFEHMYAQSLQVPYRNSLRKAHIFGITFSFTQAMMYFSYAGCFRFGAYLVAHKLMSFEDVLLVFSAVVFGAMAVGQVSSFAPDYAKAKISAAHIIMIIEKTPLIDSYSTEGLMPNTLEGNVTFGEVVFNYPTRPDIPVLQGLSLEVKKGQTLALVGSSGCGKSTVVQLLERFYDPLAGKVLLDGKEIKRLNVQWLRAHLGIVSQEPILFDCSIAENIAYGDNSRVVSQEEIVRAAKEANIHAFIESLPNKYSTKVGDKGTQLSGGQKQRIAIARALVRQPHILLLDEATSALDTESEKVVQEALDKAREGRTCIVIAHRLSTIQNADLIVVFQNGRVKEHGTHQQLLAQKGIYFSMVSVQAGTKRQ
Procedure, shortened: (§2)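 Cells at 2 × 10^6/mL were preincubated 10 min with compound. Rhodamine 123 then added to 5.2 µM final, 20 min at 37 °C. Cells washed twice in PBS, resuspended and read by flow cytometry. Percent inhibition was scaled between MDR-cell accumulation (0%) and parental L5178 accumulation (100%). Controls: 100 nM tariquidar (positive) and 2% DMSO (negative).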

ABCB1 (P-glycoprotein) [4] = target: T1, ABCB1 (P-glycoprotein); assay: Inhibition of human ABCB1 expressed in mouse L5178 cells assessed as increase in rhodamine-123 accumulation at 20 uM after 10 mins by flow cytometric analysis relative to control; format: cell-based; conditions: mouse L5178 cells expressing human ABCB1, probe rhodamine-123; procedure, shortened: as §2
[5] = Synergistic cytotoxicity against mouse L5178 cells assessed as combination index at ED50 using 150:1 test compound to doxorubicin ratio after 48 hrs by MTT-based checkerboard microplate method; format: functional
Procedure, shortened: (§3)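 Checkerboard microplate combinations of compound with doxorubicin at constant molar ratios. 5 × 10^4 cells/well in McCoy's 5A, 48 h at 37°C, 5% CO2. MTT added to 0.5 mg/mL final for 4 h, SDS/HCl overnight, OD read at 540 and 630 nm. Combination indices derived per ratio for 50%, 75% and 90% growth inhibition by median-effect analysis.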

[6] = Synergistic cytotoxicity against mouse L5178 cells expressing human ABCB1 assessed as combination index at ED50 using 15:1 test compound to doxorubicin ratio after 48 hrs by MTT-based checkerboard microplate method; format: functional; procedure, shortened: as §3
[7] = Synergistic cytotoxicity against mouse L5178 cells assessed as combination index at ED75 using 150:1 test compound to doxorubicin ratio after 48 hrs by MTT-based checkerboard microplate method; format: functional; procedure, shortened: as §3
[8] = Synergistic cytotoxicity against mouse L5178 cells assessed as combination index at ED90 using 150:1 test compound to doxorubicin ratio after 48 hrs by MTT-based checkerboard microplate method; format: functional; procedure, shortened: as §3
[9] = Synergistic cytotoxicity against mouse L5178 cells expressing human ABCB1 assessed as combination index at ED75 using 15:1 test compound to doxorubicin ratio after 48 hrs by MTT-based checkerboard microplate method; format: functional; procedure, shortened: as §3
[10] = Synergistic cytotoxicity against mouse L5178 cells expressing human ABCB1 assessed as combination index at ED90 using 15:1 test compound to doxorubicin ratio after 48 hrs by MTT-based checkerboard microplate method; format: functional; procedure, shortened: as §3
[11] = Synergistic cytotoxicity against mouse L5178 cells expressing human ABCB1 assessed as combination index at ED50 using 30:1 test compound to doxorubicin ratio after 48 hrs by MTT-based checkerboard microplate method; format: functional; procedure, shortened: as §3
[12] = Synergistic cytotoxicity against mouse L5178 cells expressing human ABCB1 assessed as combination index at ED75 using 30:1 test compound to doxorubicin ratio after 48 hrs by MTT-based checkerboard microplate method; format: functional; procedure, shortened: as §3
[13] = Synergistic cytotoxicity against mouse L5178 cells expressing human ABCB1 assessed as combination index at ED90 using 30:1 test compound to doxorubicin ratio after 48 hrs by MTT-based checkerboard microplate method; format: functional; procedure, shortened: as §3
[14] = Synergistic cytotoxicity against mouse L5178 cells expressing human ABCB1 assessed as combination index at ED50 using 60:1 test compound to doxorubicin ratio after 48 hrs by MTT-based checkerboard microplate method; format: functional; procedure, shortened: as §3
[15] = Synergistic cytotoxicity against mouse L5178 cells expressing human ABCB1 assessed as combination index at ED75 using 60:1 test compound to doxorubicin ratio after 48 hrs by MTT-based checkerboard microplate method; format: functional; procedure, shortened: as §3
[16] = Synergistic cytotoxicity against mouse L5178 cells expressing human ABCB1 assessed as combination index at ED90 using 60:1 test compound to doxorubicin ratio after 48 hrs by MTT-based checkerboard microplate method; format: functional; procedure, shortened: as §3
[17] = Synergistic cytotoxicity against mouse L5178 cells assessed as combination index at ED50 using 300:1 test compound to doxorubicin ratio after 48 hrs by MTT-based checkerboard microplate method; format: functional; procedure, shortened: as §3
[18] = Synergistic cytotoxicity against mouse L5178 cells assessed as combination index at ED75 using 300:1 test compound to doxorubicin ratio after 48 hrs by MTT-based checkerboard microplate method; format: functional; procedure, shortened: as §3
[19] = Synergistic cytotoxicity against mouse L5178 cells assessed as combination index at ED90 using 300:1 test compound to doxorubicin ratio after 48 hrs by MTT-based checkerboard microplate method; format: functional; procedure, shortened: as §3
[20] = Synergistic cytotoxicity against mouse L5178 cells assessed as combination index at ED50 using 600:1 test compound to doxorubicin ratio after 48 hrs by MTT-based checkerboard microplate method; format: functional; procedure, shortened: as §3
[21] = Synergistic cytotoxicity against mouse L5178 cells assessed as combination index at ED75 using 600:1 test compound to doxorubicin ratio after 48 hrs by MTT-based checkerboard microplate method; format: functional; procedure, shortened: as §3
[22] = Synergistic cytotoxicity against mouse L5178 cells assessed as combination index at ED90 using 600:1 test compound to doxorubicin ratio after 48 hrs by MTT-based checkerboard microplate method; format: functional; procedure, shortened: as §3
HeLa = assay: Antiproliferative activity against human HeLa cells after 72 hrs by MTT assay; format: functional, cell-based
Procedure, shortened: (§4)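 Cells grown in MEM with 10% FCS, 1% non-essential amino acids and 1% penicillin-streptomycin. Seeded at 5000 cells/well, exposed to 0.1–30.0 µM compound for 72 h. MTT (5 mg/ml solution) was then added for 4 h, formazan dissolved in DMSO, and absorbance read at 545 nm. Cisplatin served as positive control. IC50 came from sigmoidal dose–response fits (log inhibitor vs normalized response, variable slope).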

SiHa = assay: Antiproliferative activity against human SiHa cells after 72 hrs by MTT assay; format: functional, cell-based; procedure, shortened: as §4
MDA-MB-231 = assay: Antiproliferative activity against human MDA-MB-231 cells after 72 hrs by MTT assay; format: functional, cell-based; conditions: MDA-MB-231, 72 h; procedure, shortened: as §4
MCF7 = assay: Antiproliferative activity against human MCF7 cells after 72 hrs by MTT assay; format: functional, cell-based; conditions: MCF7, 72 h; procedure, shortened: as §4
[23] = Synergistic cytotoxicity against mouse L5178 cells assessed as combination index at ED50 using 37.5:1 test compound to doxorubicin ratio after 48 hrs by MTT-based checkerboard microplate method; format: functional; procedure, shortened: as §3
[24] = Synergistic cytotoxicity against mouse L5178 cells assessed as combination index at ED75 using 37.5:1 test compound to doxorubicin ratio after 48 hrs by MTT-based checkerboard microplate method; format: functional; procedure, shortened: as §3
[25] = Synergistic cytotoxicity against mouse L5178 cells assessed as combination index at ED90 using 37.5:1 test compound to doxorubicin ratio after 48 hrs by MTT-based checkerboard microplate method; format: functional; procedure, shortened: as §3
[26] = Synergistic cytotoxicity against mouse L5178 cells assessed as combination index at ED50 using 75:1 test compound to doxorubicin ratio after 48 hrs by MTT-based checkerboard microplate method; format: functional; procedure, shortened: as §3
[27] = Synergistic cytotoxicity against mouse L5178 cells assessed as combination index at ED75 using 75:1 test compound to doxorubicin ratio after 48 hrs by MTT-based checkerboard microplate method; format: functional; procedure, shortened: as §3
[28] = Synergistic cytotoxicity against mouse L5178 cells assessed as combination index at ED90 using 75:1 test compound to doxorubicin ratio after 48 hrs by MTT-based checkerboard microplate method; format: functional; procedure, shortened: as §3

Row | inhibition at 10 min, 2 µM (ABCB1 (P-glycoprotein) [3]) [%] | inhibition at 10 min, 20 µM (ABCB1 (P-glycoprotein) [4]) [%] | Structure (SMILES) | IC50 [1] [µM] | IC50 [2] [µM] | CI [5] | CI [6] | CI [7] | CI [8] | CI [9] | CI [10] | CI [11] | CI [12] | CI [13] | CI [14] | CI [15] | CI [16] | CI [17] | CI [18] | CI [19] | CI [20] | also measured
1 | 2.54 | 20.9 | CC(C)(O)CC[C@H]1OC(C)(C)O[C@]1(C)[C@H]1CC[C@@]2(O)C3=CC(=O)[C@@H]4C[C@H]5OC(C)(C)O[C@H]5C[C@]4(C)[C@H]3CC[C@]12C | 110 | 97.7 |  |  |  |  |  |  |  |  |  |  |  |  |  |  |  |  | 
2 | 10.6 | 83 | CC(C)(O)CC[C@H]1OC(C)(C)O[C@]1(C)[C@H]1CC=C2C3=C/C(=N\O)[C@@H]4C[C@H]5OC(C)(C)O[C@H]5C[C@]4(C)[C@H]3CC[C@@]21C | 20.9 | 24.6 | 0.8 | 0.26 | 0.79 | 0.78 | 0.16 | 0.12 | 0.25 | 0.19 | 0.16 | 0.34 | 0.29 | 0.27 | 1.18 | 1.11 | 1.04 | 1.1 | CI [21]: 1.11; CI [22]: 1.13
3 | 21 | 89.4 | C=CCO/N=C1\C=C2[C@H](CC[C@]3(C)[C@@H]([C@@]4(C)OC(C)(C)O[C@@H]4CCC(C)(C)O)CC[C@@]23O)[C@@]2(C)C[C@@H]3OC(C)(C)O[C@@H]3C[C@@H]12 | 31.5 | 51.9 | 1.03 | 0.17 | 0.81 | 0.69 | 0.13 | 0.13 | 0.17 | 0.18 | 0.21 | 0.24 | 0.26 | 0.31 | 1.22 | 1.12 | 1.11 | 1.19 | IC50 (HeLa): 15.6 µM; IC50 (SiHa): 25.5 µM; IC50 (MDA-MB-231): 21.4 µM; IC50 (MCF7): 13.6 µM; CI [23]: 1.95; CI [24]: 1.28; CI [25]: 0.89; CI [26]: 1.35; CI [27]: 1.27; CI [28]: 1.27; CI [21]: 1.08; CI [22]: 1.05
